The labels stand for the following.
B1: tRNA (parent)
chain: GUUCCGUUGGCGUAAUGGUAACGCGUCUCCCUCCUAAGGAGAAGACUGCGGGUUCGAGUCCCGUACGGAACG

This sample holds only a part of the variants without activity.

The variants in the data set derive from B1. In words: yeast fitness relative to wild type (ratio to wild type); higher = fitter; tRNA-Arg(CCU), competitive growth, 37 C, YPD. In short, it runs like this: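 Changes in genotype frequencies gave Darwinian fitness relative to wild type. Frequencies were read by 100-nucleotide paired-end sequencing of gene amplicons before and after pooled Saccharomyces cerevisiae strains, carrying tRNA-Arg(CCU) gene variants at the native locus, were competed in YPD at 37°C for 24 hours in six replicates. A genotype was kept only with ≥ 100 starting reads, and estimates < 0.5 were set to 0.5.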
Consider GUUCCGUUGGCGUUAUGGUAACGCGUCUCCCUCCUUAGGAGAAGGCUGCGGGUUCGAGUCCCGUACGGAACG, for which the yeast fitness is at most 0.5. The value for GUUCCGUUGGCGUUAUGGUAACGCGUCUCCCUCCUAAGGAGAAGCUUGGGGGUUCGAGUCCCAUACGGAUCG was 0.661.

With GUUCCGUUGGCGUUAUGGUAACGCGUCUCCCUCCUAUGGAGAAGACUGCGGGUUCGAGUCACGUUCGGAACG, the yeast fitness was at most 0.5. With GUUCCGUUGGCGUUAUGGUUACGCGUCUCCCUCCUAAGGAGAAGACUGCGGGUUCGAGUCCCGUACAGAACG the figure was 0.544; with GUUCCGUUGGCGUUAUGGUGACGAGUCUCCUUCCUAUGGAGAAGACUACGGGUUCGAGUCCCGUACGGCACG, at most 0.5; with GUUCCGUUGGCGUGAUGGUAACGCGUCUCCCUCCUAAGGAGAAGACUGCGGGCUCGAGUCCCGUACCGAACG, at most 0.5. With GUUCCGUUGGCGUUAUGGUAACGCGUCUCCCUCCUAAGGAGAUGACUGCGGGUUCGAGACCCGUACGGAACG the figure was at most 0.5. With GUUCCGUUGGCGUUAUGGUAAGGCGUCUCCCUCCUAAGGAGUAGACUGCGGGUUCGAGUCCCGUACGGAACG the figure was at most 0.5; with GUUCCGUUGGCGUGAUGGUAACGCGUCUCCCUCCUAAGGAGAAGACUGCGGGGUCAAGUCUCGUACGGAACG, 0.656; with GUUCCGUUGGCGUUAUGGUGACGCGUCUCGCUCCUAAGGAGCAGACUGCGGGUUCGAGUCCCGUACGGAACG, at most 0.5. In the case of GUUCCGUUGGCGUGAUGGUAACGCGUCUCCCUCCUAAGGAGAAGACUGCGGGUCCGAGUCCCGUACGGAACG, the yeast fitness stood at 0.633.

Take GUUCCGUUGGCGUUAUGGUACCGCGUCUCCCUCCUCAGGAGAAGACUGAGGGUUCGAGUCCCGUACGCAACG: the yeast fitness was at most 0.5. Turning to GUUCCGUUGGCGUUGUGAUAACGCGUCUCCCUCCUAAGGAGAAGACUGCGGGUUCGAGUCCCGUACGGAACG, the yeast fitness is at most 0.5. The value for GUUCCGUUGGCGUUGUGGUAACGCGUCUCCCUUCUAAGGAGCAGACUGCGGGUUCGAGUCCCGUACGGAACG was at most 0.5; that for GUUCCGUUGGCGUUAUGGUAUCGCGUCUGCCUCCUAAGGAGAAGAUUGCGGGUUCGAGUCCCGUACGGAACG was at most 0.5. With GUUCCGUUGGCGUGAUGGUAACGCGUCUCCCUCCUAAGGAGAAGACUGCGGGUCCGAGUCCCGUACGGAGCG the figure was 0.535; with GUUCCGUUGGCGUUAUGGUCACGCGUCUCCCUCCUAAGGAGAAGACUGCGGGUUCGAGCCCCGUACGGAACG, at most 0.5; with GUUCCGUUGGCGUUAUGGUAGCGCAUCUCCCUCGUAAGGAGAAGACUGCGGGUUCGUGUCCCGUACGGUACG, at most 0.5. With GUUCCGUUGGCGUUAUGGUAAGGCGUCUCCCUCCUAAGGAGAAGACUGCGGGUUCGAGUCCCGUACGGAUCG, the yeast fitness is 0.576.

Take GUUCCGUUGGCGUUAUGGUCACGCGUCUCCGUCCUAAGGAGAAGACUGCGGGUUCGAGUCCCGUACGGUACG: the yeast fitness is at most 0.5.

As for GUUCCGUUGGCGUUAUGGUAUUGCGUCUCCCUCCUAAGGAGAAGACUGCGGGUUCGAGUCCCGUACGGAACG, the yeast fitness amounted to 0.527. With GUUCCGUUGGCGUUAUGGUAACGCGUCUCCCUCCUAAGGAGAGGACUGCGGGUUCGAGUCCCCUACGGAACG the figure was at most 0.5. The value for GUUCCGUUGGCGUUAUGGUAACGCGUCUCCCUCCUAAGGAGGGGACUGCGGGUUCGAGUCCCGUAGGGAACG was at most 0.5; that for GUUCCGUUGGCGUUAUGGUAACGCGUCUCCCUCCUAAGGAGAAGGCUGCGGGUUCGAGUCCCGUACGGAACG was 0.67; that for GUUCCGUUGGCGUUAUGGUAGCGCGUCUCCCUCCUAAGGAGAAGACUGCGGGUUCGAGUCCCGUACGGAACG was 0.584. With GUUCCGUUGGCGUUAUGGUAACGCGUCUCCCUCCUAAGGAGAAGACUGCGGGUUCGUGUACCGUACGGAACG the figure was at most 0.5; with GUUCCGUUGGCGUUCUGGUAACGCGUCUCCCUCCUAAGGGGAAGACUGCGGGUUCCAGUCCCGUACCGAACG, at most 0.5; with GUUCCGUUGGCGUUAUGGUAACGCGUCUCCCUCCUAAGGAGAAGUCUGCGGGUUCGAGUCCCGUACGCAACG, at most 0.5.

As for GUUCCGUUGGCGUUAUGGUAGCGCGUCUCCCUCCUAAGGAGAUGACUGCGGGUUCGACUCCCGUACGGAACG, the yeast fitness is at most 0.5. The value for GUUCCGUUGGCGUUAUGGUAACGCGUCUCCCUCCUAUGGCGGAGACUGCGGGUUCGAGUCCCGUACGGAACG was at most 0.5; that for GUUCCGUUGGCGUUAUGGUAACGCGUCUCCCUCCUAAGGAGAAGACUGCGGGUUCGAGUCCCGUACGGAGCG was 0.734. With GUUCCGUUGGCGUUGUGGUAACGUGUCUCCUUCCUAAGGAGAAGACUGCGGGUUCGAGUCUCGUACGGAACG the figure was at most 0.5. The value for GUUCCGUUGGCGUUAUGGUAACGCGUCUCCCUCCUAAGGAGAAGUCUGCGGGUUCGACUCCCGUACGGAACG was at most 0.5. As for GUUCCGUUGGCGUUAUGGUAACGCGUCUCCCUCCUUAGGAGAAGACUGCGGGUUCGAGUCCGGUACGGAACG, the yeast fitness was at most 0.5. With GUUCCGUUGGCGUUAUGGUCACACGUCUCCCUCCUAAGGAGAAGAAUGCGGGUUCGAGUCCCGCACGGAACG the figure was at most 0.5; with GUUCCGUUGGCGUUAUGGUAGCGCGUCUCCCUCCUAAGGAGAAGCCUGCGGGUUCGAGCCCCGUACGGAACG, at most 0.5; with GUUCCGUUGGCGUUAUGGUCAGGCGUCUCCGUCCUAAGGAGAAGACAGCGGGUUCGAGUCCCGUACGGAACG, at most 0.5.

The values above are taken from the RNAGym collection of RNA variant scans (doi:10.1126/science.aae0568).
